Measured values published in ChEMBL document CHEMBL1125563, “Selective, centrally acting serotonin 5-HT2 antagonists. 1. 2- and 6-substituted 1-phenyl-3-(4-piperidinyl)-1H-indoles” (J Med Chem, 1992).

What was measured:
[1] = target: T1, Adrenergic receptor alpha-1 (Rattus norvegicus, UniProt P15823+P23944+P43140); assay: Displacement of [3H]prazosin from Alpha-1 adrenergic receptor of whole rat brain membranes; format: cell membranes, Membrane
T1 sequence (P15823 whole entry): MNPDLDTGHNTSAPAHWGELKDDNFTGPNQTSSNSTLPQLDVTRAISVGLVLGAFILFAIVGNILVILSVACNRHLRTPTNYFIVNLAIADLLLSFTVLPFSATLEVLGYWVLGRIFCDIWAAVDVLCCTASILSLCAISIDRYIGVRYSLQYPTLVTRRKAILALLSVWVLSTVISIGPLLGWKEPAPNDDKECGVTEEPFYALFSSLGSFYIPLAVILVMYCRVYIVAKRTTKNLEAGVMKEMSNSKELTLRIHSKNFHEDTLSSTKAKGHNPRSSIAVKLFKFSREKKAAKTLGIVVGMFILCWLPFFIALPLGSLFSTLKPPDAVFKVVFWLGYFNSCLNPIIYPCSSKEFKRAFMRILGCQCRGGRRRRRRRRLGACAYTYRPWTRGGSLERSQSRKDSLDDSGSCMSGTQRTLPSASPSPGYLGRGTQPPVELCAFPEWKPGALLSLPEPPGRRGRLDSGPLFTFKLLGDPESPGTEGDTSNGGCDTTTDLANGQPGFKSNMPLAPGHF
T1 sequence (P23944 whole entry): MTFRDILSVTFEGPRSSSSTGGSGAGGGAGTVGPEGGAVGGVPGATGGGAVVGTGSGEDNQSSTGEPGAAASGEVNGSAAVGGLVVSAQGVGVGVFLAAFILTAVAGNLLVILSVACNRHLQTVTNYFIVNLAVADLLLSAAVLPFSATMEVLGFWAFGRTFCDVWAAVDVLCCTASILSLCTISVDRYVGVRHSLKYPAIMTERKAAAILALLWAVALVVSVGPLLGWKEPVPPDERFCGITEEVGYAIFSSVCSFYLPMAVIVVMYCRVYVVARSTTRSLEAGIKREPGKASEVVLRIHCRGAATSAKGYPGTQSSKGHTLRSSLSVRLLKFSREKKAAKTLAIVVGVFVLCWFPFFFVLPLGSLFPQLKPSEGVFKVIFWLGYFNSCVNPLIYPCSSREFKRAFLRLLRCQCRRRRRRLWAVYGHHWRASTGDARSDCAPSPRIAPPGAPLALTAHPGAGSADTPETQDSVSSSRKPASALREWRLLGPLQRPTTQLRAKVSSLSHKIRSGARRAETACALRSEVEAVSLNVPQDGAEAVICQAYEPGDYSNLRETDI
T1 sequence (P43140 whole entry): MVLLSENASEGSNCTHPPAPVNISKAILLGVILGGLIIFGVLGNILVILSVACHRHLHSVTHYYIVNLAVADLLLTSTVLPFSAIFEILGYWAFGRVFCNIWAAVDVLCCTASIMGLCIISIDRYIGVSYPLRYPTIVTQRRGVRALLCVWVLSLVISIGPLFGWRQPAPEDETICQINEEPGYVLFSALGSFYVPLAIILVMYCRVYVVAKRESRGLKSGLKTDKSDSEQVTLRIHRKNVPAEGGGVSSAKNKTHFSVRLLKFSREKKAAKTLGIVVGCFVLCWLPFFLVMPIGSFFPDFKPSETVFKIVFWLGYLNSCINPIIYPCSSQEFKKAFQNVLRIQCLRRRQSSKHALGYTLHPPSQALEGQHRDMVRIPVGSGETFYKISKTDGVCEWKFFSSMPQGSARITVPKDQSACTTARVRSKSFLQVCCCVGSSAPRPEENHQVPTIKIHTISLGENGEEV
How it was run: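 α1 adrenoceptor binding measured as displacement of [3H]prazosin from whole rat brain membranes. Five test-drug concentrations spanning three decades in triplicate, two full curves; IC50 from log concentration-effect curves, logarithmic mean of at least two determinations.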

Rattus norvegicus [2] = assay: Compound was evaluated for the inhibition of quipazine-induced head twitches after 2 h (administered subcutaneously); 0.011-0.12; format: functional; settings: sc
Rattus norvegicus [3] = assay: Compound was evaluated for the inhibition of quipazine-induced head twitches after 24 hr (administered perorally); 0.12-0.57; format: functional; settings: po
Rattus norvegicus [4] = assay: Compound was evaluated for the inhibition of pergolide-induced reactions after 2 hr (administered subcutaneously); 1.8-14.4; format: functional; settings: sc
How it was run: (§1)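 Male Wistar rats with unilateral 6-OHDA lesions; test drug sc 2 h before pergolide (0.05 µmol/kg sc) to induce contralateral circling. Effect of each dose expressed as percent of mean of control sessions 1 week before and 1 week after, per rat; at least four rats per dose; ED50 by log-probit analysis.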

Mus musculus [5] = organism: Mus musculus; assay: Compound was evaluated for the inhibition of isolation-induced aggression at a threshold of 180 seconds; 1.1-2.6; format: functional
How it was run: (§2)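 Isolated male NMRI mice (3 weeks) trained to attack a nonaggressive intruder of the same strain; only mice with attack latency <25 s included. Pretested just before dosing and 2 h after sc test substance; observation maximum 180 s; at least eight mice per dose.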

Mus musculus [6] = organism: Mus musculus; assay: Compound was evaluated for the inhibition of isolation-induced aggression at a threshold of, 90 seconds; 1.3-2.9; format: functional; how it was run: as §2
[7] = target: Serotonin 2 (5-HT2) receptor (Rattus norvegicus, UniProt P30994+P08909+P14842); assay: Displacement of [3H]ketanserin from 5-hydroxytryptamine 2 receptor from rat cortical membranes.; format: cell membranes, Membrane
How it was run: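 [3H]ketanserin displacement from rat cortical membranes (5-HT2). Five concentrations across three decades in triplicate, two full curves; IC50 estimated on a log-concentration scale, given as logarithmic mean of at least two determinations.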

Rattus norvegicus [8] = assay: Compound was evaluated for the inhibition of quipazine-induced head twitches after 24 hr (administered subcutaneously); 0.014-0.48; settings: sc
D(2) dopamine receptor = D(2) dopamine receptor (Rattus norvegicus, UniProt P61169); assay: Displacement of [3H]-spiperone from Dopamine receptor D2 from rat striatal membranes; format: cell membranes, Membrane
D(2) dopamine receptor, sequence (P61169 whole entry): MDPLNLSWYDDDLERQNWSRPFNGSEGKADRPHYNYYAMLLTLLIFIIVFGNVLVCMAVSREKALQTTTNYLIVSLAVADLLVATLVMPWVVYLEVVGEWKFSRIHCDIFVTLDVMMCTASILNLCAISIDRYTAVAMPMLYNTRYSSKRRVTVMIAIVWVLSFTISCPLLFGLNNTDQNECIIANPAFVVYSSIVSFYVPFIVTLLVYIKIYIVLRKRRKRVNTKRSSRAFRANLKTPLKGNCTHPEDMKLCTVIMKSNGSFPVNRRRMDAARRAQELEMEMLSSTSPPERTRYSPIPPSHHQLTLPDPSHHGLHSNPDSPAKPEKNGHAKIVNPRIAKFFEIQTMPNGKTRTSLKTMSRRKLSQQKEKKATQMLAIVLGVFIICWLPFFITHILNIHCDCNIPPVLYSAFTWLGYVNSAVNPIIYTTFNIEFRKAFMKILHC
How it was run: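 [3H]spiperone displacement from rat striatal membranes (D2). Five test-drug concentrations over three decades, in triplicate, two full curves; IC50 from log concentration-effect curves, reported as logarithmic mean of at least two determinations.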

Rattus norvegicus [9] = assay: Compound was evaluated for the inhibition of quipazine-induced head twitches after 2 hr (administered subcutaneously); 0.012-0.095; format: functional; settings: sc
Rattus norvegicus [10] = assay: Compound was evaluated for the inhibition of pergolide-induced reactions after 2 hr (administered subcutaneously); 12-50; format: functional; settings: sc; how it was run: as §1
Rattus norvegicus [11] = assay: Compound was evaluated for the inhibition of quipazine-induced head twitches after 24 hr (administered perorally); 0.0091-0.16; settings: po
Rattus norvegicus [12] = assay: Compound was evaluated for the inhibition of quipazine-induced head twitches after 2 hr (administered subcutaneously); 0.072-0.45; format: functional; settings: sc
Rattus norvegicus [13] = assay: Compound was evaluated for the inhibition of quipazine-induced head twitches after 24 h (administered perorally); 0.031-0.20; format: functional; settings: po
Rattus norvegicus [14] = assay: Compound was evaluated for the inhibition of pergolide-induced reactions after 2 hr (administered subcutaneously); 9.7-87; format: functional; settings: sc; how it was run: as §1
Rattus norvegicus [15] = assay: Compound was evaluated for the inhibition of pergolide-induced reactions after 2 hr (administered subcutaneously); 9.7-87; settings: sc
Mus musculus [16] = organism: Mus musculus; assay: Compound was evaluated for the inhibition of isolation-induced aggression at a threshold of 180 seconds; 2.3-12.4; format: functional
Mus musculus [17] = organism: Mus musculus; assay: Compound was evaluated for the inhibition of isolation-induced aggression at a threshold of, 90 seconds; 3.5-18.4; format: functional
Rattus norvegicus [18] = assay: Compound was evaluated for the inhibition of quipazine-induced head twitches after 2 hr (administered subcutaneously); 0.056-0.18; format: functional; settings: sc
Rattus norvegicus [19] = assay: Compound was evaluated for the inhibition of quipazine-induced head twitches after 24 hr (administered subcutaneously); 0.35-2.7; format: functional; settings: sc
Rattus norvegicus [20] = assay: Compound was evaluated for the inhibition of pergolide-induced reactions after 2 hr (administered subcutaneously); format: functional; settings: sc; how it was run: as §1
Mus musculus [21] = organism: Mus musculus; assay: Compound was evaluated for the inhibition of isolation-induced aggression at a threshold of 180 seconds
Mus musculus [22] = organism: Mus musculus; assay: Compound was evaluated for the inhibition of isolation-induced aggression at a threshold of, 90 seconds
[23] = target: T2, Alpha-1A adrenergic receptor (Rattus norvegicus, UniProt P43140); assay: Compound was tested for the displacement of [3H]prazosin from alpha-1 adrenergic receptor of rat whole brain membranes
T2 sequence (P43140 whole entry): T1 sequence (P43140 whole entry)

**Q.** What does the source list for `O=C1NCCN1CCN1CCC(c2cn(-c3ccc(F)cc3)c3ccccc23)CC1`?
**A.** IC50 [1]: 3 nM; ED50 (Rattus norvegicus [2]): 0.036 µmol/kg; ED50 (Rattus norvegicus [3]): 0.26 µmol/kg; ED50 (Rattus norvegicus [4]): 5.1 µmol/kg; ED50 (Mus musculus [5]): 1.7 µmol/kg; ED50 (Mus musculus [6]): 1.9 µmol/kg; IC50 [7]: 0.72 nM; ED50 (Rattus norvegicus [8]): 0.082 µmol/kg

**Q.** Which results are given for `O=C1NCCN1CCN1CCC(c2cn(-c3ccc(F)cc3)c3cc(F)ccc23)CC1`?
**A.** IC50 [1]: 2.2 nM; IC50 (D(2) dopamine receptor): 36 nM; ED50 (Rattus norvegicus [9]): 0.034 µmol/kg; ED50 (Rattus norvegicus [10]): 25 µmol/kg; IC50 [7]: 0.73 nM; ED50 (Rattus norvegicus [11]): 0.038 µmol/kg

**Q.** Which IC50 [1] does the source give for `Cc1c(C2CCN(CCN3CCNC3=O)CC2)c2ccccc2n1-c1ccc(F)cc1` here?
**A.** 76 nM

**Q.** What about the ED50 (Rattus norvegicus [12]) of the same compound?
**A.** 0.18 µmol/kg

**Q.** What about the ED50 (Rattus norvegicus [13]) of the same compound?
**A.** 0.078 µmol/kg

**Q.** And the ED50 (Rattus norvegicus [14])?
**A.** 29 µmol/kg

**Q.** And the IC50 [7]?
**A.** 0.59 nM

**Q.** And the ED50 (Rattus norvegicus [15])?
**A.** 29 µmol/kg

**Q.** With `c1cc2c(c(N3CCNCC3)c1)OCCO2` [ELTOPRAZINE] as the compound, how does the ED50 (Mus musculus [16]) read?
**A.** 5.4 µmol/kg

**Q.** And the ED50 (Mus musculus [17])?
**A.** 8 µmol/kg

**Q.** How did the ED50 (Rattus norvegicus [18]) turn out when `Cc1nc2sccn2c(=O)c1CCN1CCC(=C(c2ccc(F)cc2)c2ccc(F)cc2)CC1` [RITANSERIN] was run?
**A.** 0.1 µmol/kg

**Q.** What about the ED50 (Rattus norvegicus [19]) of the same compound?
**A.** 0.98 µmol/kg

**Q.** What about the ED50 (Rattus norvegicus [20]) of the same compound?
**A.** > 21 µmol/kg

**Q.** What about the ED50 (Mus musculus [21]) of the same compound?
**A.** > 10 µmol/kg

**Q.** And the ED50 (Mus musculus [22])?
**A.** > 10 µmol/kg

**Q.** What about the IC50 [23] of the same compound?
**A.** 47 nM
